In brackets after ≈: the same amount, converted by molar mass.
Tests used:
[1] = tested on: Mycobacterium tuberculosis; test: Antimicrobial activity against Mycobacterium tuberculosis H37Rv after 21 days by micro-broth dilution method; assay type: functional; conditions: 504 h
HCT-116 = test: Cytotoxicity against human HCT116 cells after 4 days by WST-1 assay; assay type: cell-based; conditions: HCT-116, 96 h
In short: (§1)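 Cells cultured in DMEM with 10% fetal calf serum. Seeded at 3000 cells/well, treated 24 h later with 9 concentrations from 100 nM to 100 µM, 8 replicates each. Viability read by WST-1 after 4 days of treatment. IC50 derived by curve fitting.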

[2] = Cytotoxicity against human GM637 cells after 4 days by WST-1 assay; assay type: cell-based; conditions: GM637, 96 h; in short: as §1

Row | SMILES | MIC [1] [µM] | IC50 (HCT-116) [µM] | IC50 [2] [µM]
1 | O=C1CC(c2c(-c3ccccc3)cc3ccccn23)C(=O)N1c1ccccc1 (stereo not drawn) | 109 (≈ 40 µg/mL) | > 100 | > 100
2 | COc1ccc(N2C(=O)CC(n3ccnc3)C2=O)cc1 (stereo not drawn) | 55.3 (≈ 15 µg/mL) | – | –
3 | COc1ccc(N2C(=O)CC(Sc3nnc[nH]3)C2=O)cc1 (stereo not drawn) | 16.4 (≈ 4.99 µg/mL) | – | –
4 | NNC(=O)c1ccncc1 [ISONIAZID] | 0.4 (≈ 0.0549 µg/mL) | – | –
5 | O=C(c1ccc2[nH]ccc2c1)N1CCN(C2c3ccccc3-c3ccccc32)CC1 | > 318 | – | –
6 | O=C1CC(N2CCc3ccccc3C2)C(=O)N1Cc1ccccc1 (stereo not drawn) | 31.2 (≈ 10 µg/mL) | > 100 | > 100
7 | O=C1CC(N2CCN(C3c4ccccc4-c4ccccc43)CC2)C(=O)N1Cc1ccccc1 (stereo not drawn) | 91.4 (≈ 40 µg/mL) | – | –
8 | O=C1CC(N2CCN(C3c4ccccc4-c4ccccc43)CC2)C(=O)N1c1ccccc1 (stereo not drawn) | 94.4 (≈ 40 µg/mL) | > 100 | > 100
9 | O=C1CC(n2ccnc2)C(=O)N1c1ccccc1 (stereo not drawn) | 82.9 (≈ 20 µg/mL) | > 100 | > 100
10 | O=C1CC(c2c3c([N+](=O)[O-])cc([N+](=O)[O-])cc3c3ccccn23)C(=O)N1c1ccccc1 (stereo not drawn) | 46.5 (≈ 20 µg/mL) | > 100 | > 100
11 | O=C1CC(N2CCc3ccccc3C2)C(=O)N1c1ccccc1 (stereo not drawn) | 8.2 (≈ 2.51 µg/mL) | > 100 | > 100
12 | Oc1cc(Cl)ccc1Oc1ccc(Cl)cc1Cl [TRICLOSAN] | 34.5 (≈ 9.99 µg/mL) | – | –
13 | O=C1CC(c2c(-c3ccccc3)cc3ccccn23)C(=O)N1Cc1ccccc1 (stereo not drawn) | 52.6 (≈ 20 µg/mL) | – | –
14 | O=C1CC(Sc2nc[nH]n2)C(=O)N1c1ccccc1 (stereo not drawn) | 18.2 (≈ 4.99 µg/mL) | 17 | 15
